# Activity calls are given as the source filed them. The calls are words filed in the database; no cut-off is given here.
# Columns and labels:
# Staphylococcus aureus [1] = assay: (§1) Antimicrobial activity against […] Staphylococcus aureus ATCC 29213 tissue cage Wistar rat infected model assessed as bacterial load reduction at 50 mg/kg/day, ip treated for 7 days measured 24 hrs after last dose (reference value: 6.8 +/-0.8 logCFU/ml) co-treated with 25 mg/kg rifampin, ip bid; format: functional
# Staphylococcus aureus [2] = assay: as §1, with “100” for “50”; format: functional
# Staphylococcus aureus [3] = assay: Antimicrobial activity against […] Staphylococcus aureus ATCC 29213 at 2 times MIC in presence of rifampin; format: functional, organism-based
# Summary of the method: (§2)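 24-h killing curves in log phase using subinhibitory and clinically available concentrations, single drug or with rifampin. Bactericidal activity is a ≥3-log10 CFU/ml fall from the initial inoculum at 24 h.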
# Staphylococcus aureus [4] = assay: as §1, with “coverslip” for “tissue cage”, “100” for “50”, “14” for “7”, “5.4 +/- 1” for “6.8 +/-0.8”; format: functional
# Staphylococcus aureus [5] = assay: as §1, with “100” for “50”, “14” for “7”, “7.2 +/- 0.6” for “6.8 +/-0.8”; format: functional
# Staphylococcus aureus [6] = assay: Antimicrobial activity against […] Staphylococcus aureus ATCC 29213 tissue cage Wistar rat infected model assessed as bacterial load reduction at 100 mg/kg/day, ip treated for 7 days measured 24 hrs after last dose (reference value: 6.8 +/-0.8 logCFU/ml); format: functional; settings: route intraperitoneal
# [7] = Cmax in Escherichia coli ATCC 35218 infected Wistar rat tissue cage fluid at 50 mg/kg/day, ip measured on day 4; format: ADME, organism-based, Interstitial fluid; design: dose 50 mg/kg/day, route intraperitoneal
# Staphylococcus aureus [8] = assay: Antimicrobial activity against methicillin-resistant Staphylococcus aureus ATCC 29213 tissue cage Wistar rat infected model assessed as bacterial load reduction at 50 mg/kg/day, ip treated for 7 days measured 24 hrs after last dose (reference value: 6.8 +/-0.8 logCFU/ml); format: functional; settings: route intraperitoneal
# [9] = AUC in Escherichia coli ATCC 35218 infected Wistar rat serum at 100 mg/kg/day, ip measured on day 4; format: ADME, organism-based; design: route intraperitoneal
# Staphylococcus aureus [10] = assay: Antimicrobial activity against […] Staphylococcus aureus ATCC 29213 coverslip Wistar rat infected model assessed as bacterial load reduction at 100 mg/kg/day, ip treated for 14 days measured 24 hrs after last dose (reference value: 5.4 +/- 1 logCFU/ml); format: functional; settings: route intraperitoneal
# Staphylococcus aureus [11] = assay: Antimicrobial activity against stationary phase culture of […] Staphylococcus aureus ATCC 29213 by macrodilution method; format: functional
# Summary of the method: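 Macrodilution MIC and MBC. MIC: lowest concentration inhibiting macroscopic growth. MBC: lowest concentration killing 99.9% of the initial inoculum. Log-phase cultures were used, and MBC was also determined in stationary phase. Subcultures were streaked down the plate centre and left to dry before spreading, to avoid carryover.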
# [12] = AUC in Escherichia coli ATCC 35218 infected Wistar rat tissue cage fluid at 50 mg/kg/day, ip measured on day 4; format: ADME, organism-based; design: route intraperitoneal
# [13] = AUC in Escherichia coli ATCC 35218 infected Wistar rat tissue cage fluid at 100 mg/kg/day, ip measured on day 4; format: ADME, organism-based; design: route intraperitoneal
# [14] = Cmax in Escherichia coli ATCC 35218 infected Wistar rat tissue cage fluid at 100 mg/kg/day, ip measured on day 4; format: ADME, organism-based, Interstitial fluid; design: dose 100 mg/kg/day, route intraperitoneal
# [15] = AUC in Escherichia coli ATCC 35218 infected Wistar rat serum at 50 mg/kg/day, ip measured on day 4; format: ADME, organism-based; design: route intraperitoneal
# Staphylococcus aureus [16] = assay: Antimicrobial activity against […] Staphylococcus aureus ATCC 29213 tissue cage Wistar rat infected model assessed as bacterial load reduction at 100 mg/kg/day, ip treated for 14 days measured 24 hrs after last dose (reference value: 7.2 +/- 0.6 logCFU/ml); format: functional; settings: route intraperitoneal
# [17] = AUC in Staphylococcus epidermidis ATCC 27626 infected Wistar rat tissue cage fluid at 25 mg/kg, ip measured on day 4; format: ADME, organism-based; design: dose 25 mg/kg, route intraperitoneal
# [18] = Ratio of Cmax in Wistar rat tissue cage fluid to MIC for Staphylococcus epidermidis ATCC 27626 at 25 mg/kg, ip measured on day 4; format: functional; settings: route intraperitoneal
# [19] = AUC in Staphylococcus epidermidis ATCC 27626 infected Wistar rat serum at 25 mg/kg, ip measured on day 4; format: ADME, organism-based; design: dose 25 mg/kg, route intraperitoneal
# [20] = Cmax in Staphylococcus epidermidis ATCC 27626 infected Wistar rat tissue cage fluid at 25 mg/kg, ip measured on day 4; format: ADME, organism-based; design: dose 25 mg/kg, route intraperitoneal
# [21] = Ratio of AUC in Wistar rat tissue cage fluid to MIC for Staphylococcus epidermidis ATCC 27626 at 25 mg/kg, ip measured on day 4; format: functional; settings: route intraperitoneal
# Staphylococcus aureus [22] = assay: Antimicrobial activity against […] Staphylococcus aureus ATCC 29213 tissue cage Wistar rat infected model assessed as bacterial load reduction at 25 mg/kg, ip bid treated for 7 days measured 24 hrs after last dose (reference value: 6.8 +/-0.8 logCFU/ml); format: functional; settings: route intraperitoneal
# Staphylococcus aureus [23] = assay: Bactericidal activity against log phase culture of […] Staphylococcus aureus ATCC 29213 at 8 times MIC; format: functional, organism-based; summary of the method: as §2
smiles,measurement,setting,value
C[C@H]1COc2c(N3CCN(C)CC3)c(F)cc3c(=O)c(C(=O)O)cn1c23.C[C@H]1COc2c(N3CCN(C)CC3)c(F)cc3c(=O)c(C(=O)O)cn1c23.O [LEVOFLOXACIN],log10CFU/ml,Staphylococcus aureus [1],6.7
same,log10CFU/ml,Staphylococcus aureus [2],6.74
same,inhibition,Staphylococcus aureus [3],inactive
same,log10CFU/ml,Staphylococcus aureus [4],3.36
same,log10CFU/ml,Staphylococcus aureus [5],3.37
same,log10CFU/ml,Staphylococcus aureus [6],6.74
same,Cmax,[7],6000 ng/mL
same,log10CFU/ml,Staphylococcus aureus [8],6.4
same,AUC,[9],106 µg·h/mL
same,log10CFU/ml,Staphylococcus aureus [10],2.24
same,MBC,Staphylococcus aureus [11],> 8 µg/mL
same,AUC,[12],68 µg·h/mL
same,AUC,[13],117 µg·h/mL
same,Cmax,[14],12000 ng/mL
same,AUC,[15],77 µg·h/mL
same,log10CFU/ml,Staphylococcus aureus [16],2.9
CO[C@H]1/C=C/O[C@@]2(C)Oc3c(C)c(O)c4c(O)c(c(/C=N/N5CCN(C)CC5)c(O)c4c3C2=O)NC(=O)/C(C)=C\C=C\[C@H](C)[C@H](O)[C@@H](C)[C@@H](O)[C@@H](C)[C@H](OC(C)=O)[C@@H]1C [RIFAMPIN],AUC,[17],304 µg·h/mL
same,Ratio,[18],440
same,AUC,[19],277 µg·h/mL
same,Cmax,[20],6600 ng/mL
same,Ratio,[21],20260
same,MBC,Staphylococcus aureus [11],4 µg/mL
same,log10CFU/ml,Staphylococcus aureus [22],6.9
same,Activity,Staphylococcus aureus [23],Active
